In ChEMBL document CHEMBL1240350, “In vitro activity of CEM-101 against Streptococcus pneumoniae and Streptococcus pyogenes with defined macrolide resistance mechanisms” (Antimicrob Agents Chemother, 2010):
≈ marks a conversion by molar mass, not a printed value.

Columns and labels:
[1] = test system: Streptococcus pneumoniae; experiment: Antibacterial activity against macrolide-susceptible Streptococcus pneumoniae 7127 harboring S20N mutation in L4 ribosomal protein and A105V mutation in L22 ribosomal protein after overnight incubation by agar dilution method; format: functional
[2] = test system: Streptococcus pneumoniae; experiment: Antibacterial activity against penicillin-intermediate Streptococcus pneumoniae after overnight incubation by agar dilution method; format: functional
Summary of the method: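 Agar dilution on Mueller-Hinton agar supplemented with 5% sheep blood, inoculum 10^4 CFU/spot, read after overnight incubation at 35°C in ambient air. Clinical isolates with defined genotypes; S. pneumoniae ATCC 49619 quality control strain included in each run. MIC50/MIC90 are MICs inhibiting 50% and 90% of isolates.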

[3] = test system: Streptococcus pneumoniae; experiment: Antibacterial activity against macrolide-resistant Streptococcus pneumoniae 3665 harboring mef(A) gene after 50 passages following overnight incubation by agar dilution method; format: functional
[4] = test system: Streptococcus pneumoniae; experiment: Antibacterial activity against macrolide-resistant Streptococcus pneumoniae 3665 harboring mef(A) gene after overnight incubation by agar dilution method; format: functional
[5] = test system: Streptococcus pneumoniae; experiment: Antibacterial activity against macrolide-resistant Streptococcus pneumoniae 1635 harboring erm(A) gene after 14 passages following overnight incubation by agar dilution method; format: functional
[6] = test system: Streptococcus pneumoniae; experiment: Antibacterial activity against penicillin-resistant Streptococcus pneumoniae after overnight incubation by agar dilution method; format: functional
Summary of the method: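 Agar dilution on Mueller-Hinton agar supplemented with 5% sheep blood. Inoculum 10^4 CFU/spot, incubated overnight at 35°C in ambient air. Test strains were clinical pneumococcal isolates. S. pneumoniae ATCC 49619 was included as the quality control strain in each run. MIC range, MIC50 and MIC90 were reported for each susceptibility category.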

[7] = test system: Streptococcus pyogenes; experiment: Antibacterial activity against macrolide-susceptible Streptococcus pyogenes 2132 after 28 passages and 10 compound-free subculturing by retest method
[8] = test system: Streptococcus pneumoniae; experiment: Antibacterial activity against macrolide-susceptible Streptococcus pneumoniae 7127 harboring S20N mutation in L4 ribosomal protein and A105V mutation in L22 ribosomal protein after 16 passages and 10 compound-free subculturing by retest method; format: functional
[9] = test system: Streptococcus pneumoniae; experiment: Antibacterial activity against macrolide-resistant Streptococcus pneumoniae 3009 harboring mutation in 23S rRNA after 50 passages following overnight incubation by agar dilution method; format: functional
[10] = test system: Streptococcus pyogenes; experiment: Antibacterial activity against macrolide-resistant Streptococcus pyogenes 2368 harboring erm(B) gene after overnight incubation by agar dilution method
[11] = test system: Streptococcus pneumoniae; experiment: Antibacterial activity against macrolide-resistant Streptococcus pneumoniae 24 harboring erm(B) gene after 14 passages following overnight incubation by agar dilution method; format: functional
[12] = test system: Streptococcus pyogenes; experiment: Antibacterial activity against macrolide-resistant Streptococcus pyogenes 2094 harboring erm(A) gene after 22 passages following overnight incubation by agar dilution method
[13] = test system: Streptococcus pneumoniae; experiment: Antibacterial activity against macrolide-susceptible Streptococcus pneumoniae 1077 after 15 passages following overnight incubation by […]; format: functional
Summary of the method: (§1)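 S. pneumoniae parental strains were passaged daily in subinhibitory drug concentrations in cation-adjusted Mueller-Hinton broth with 5% lysed horse blood. Each passage was seeded from the tube 1 to 2 dilutions below the MIC whose turbidity matched the growth control. MICs of resistant clones were measured by CLSI macrodilution. Parent and clone identity was confirmed by PFGE of SmaI-digested DNA.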

[14] = test system: Streptococcus pyogenes; experiment: Antibacterial activity against macrolide-resistant Streptococcus pyogenes 2368 harboring erm(B) gene after 6 passages following overnight incubation by agar dilution method
[15] = test system: Streptococcus pneumoniae; experiment: Antibacterial activity against macrolide-resistant Streptococcus pneumoniae 2686 harboring mutation in L4 ribosomal protein after 25 passages following overnight incubation by […]; format: functional; summary of the method: as §1
[16] = test system: Streptococcus pneumoniae; experiment: Antibacterial activity against macrolide-resistant Streptococcus pneumoniae 3665 harboring mef(A) gene after 14 passages following overnight incubation by agar dilution method; format: functional
[17] = test system: Streptococcus pneumoniae; experiment: Antibacterial activity against macrolide-resistant Streptococcus pneumoniae 1635 harboring erm(A) gene after 14 passages and 10 compound-free subculturing by retest method; format: functional
Summary of the method: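 Multistep selection by daily serial passage in subinhibitory drug concentrations. Medium was cation-adjusted Mueller-Hinton broth plus 5% lysed horse blood. Each day the next inoculum came from the tube 1–2 dilutions below the MIC whose turbidity matched the growth control, for up to 50 days. Clone MICs by CLSI macrodilution; identity to the parent confirmed by SmaI PFGE.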

[18] = test system: Streptococcus pneumoniae; experiment: Antibacterial activity against macrolide-resistant Streptococcus pneumoniae 1635 harboring erm(A) gene after 50 passages following overnight incubation by […]; format: functional; summary of the method: as §1
[19] = test system: Streptococcus pneumoniae; experiment: Antibacterial activity against macrolide-resistant Streptococcus pneumoniae 1076 harboring erm(B) and mef(A) gene after 14 passages following overnight incubation by agar dilution method; format: functional
[20] = test system: Streptococcus pneumoniae; experiment: Antibacterial activity against macrolide-resistant Streptococcus pneumoniae 2686 harboring mutation in L4 ribosomal protein after 14 passages following overnight incubation by agar dilution method; format: functional
[21] = test system: Streptococcus pyogenes; experiment: Antibacterial activity against macrolide-resistant Streptococcus pyogenes 2094 harboring erm(A) gene after 6 passages following overnight incubation by agar dilution method
[22] = test system: Streptococcus pneumoniae; experiment: Antibacterial activity against macrolide-susceptible Streptococcus pneumoniae 7127 harboring S20N mutation in L4 ribosomal protein and A105V mutation in L22 ribosomal protein after 15 passages following overnight incubation by agar dilution method; format: functional
[23] = test system: Streptococcus pneumoniae; experiment: Antibacterial activity against macrolide-resistant Streptococcus pneumoniae 1635 harboring erm(A) gene after 49 passages following overnight incubation by agar dilution method; format: functional
[24] = test system: Streptococcus pyogenes; experiment: Antibacterial activity against macrolide-resistant Streptococcus pyogenes 2094 harboring erm(A) gene after 5 passages following overnight incubation by agar dilution method
[25] = test system: Streptococcus pneumoniae; experiment: Antibacterial activity against macrolide-susceptible Streptococcus pneumoniae 1077 after 29 passages following overnight incubation by agar dilution method; format: functional
[26] = test system: Streptococcus pneumoniae; experiment: Antibacterial activity against macrolide-susceptible Streptococcus pneumoniae 7127 harboring S20N mutation in L4 ribosomal protein and A105V mutation in L22 ribosomal protein after 29 passages following overnight incubation by agar dilution method; format: functional
[27] = test system: Streptococcus pneumoniae; experiment: Antibacterial activity against macrolide-susceptible Streptococcus pneumoniae 7127 harboring S20N mutation in L4 ribosomal protein and A105V mutation in L22 ribosomal protein after 16 passages following overnight incubation by agar dilution method; format: functional
[28] = test system: Streptococcus pyogenes; experiment: Antibacterial activity against macrolide-resistant Streptococcus pyogenes 2368 harboring erm(B) gene after 18 passages following overnight incubation by agar dilution method
[29] = Tmax in human at 400 to 500 mg; conditions: in vivo
[30] = Half life in human at 400 to 500 mg; conditions: in vivo
[31] = test system: Streptococcus pneumoniae; experiment: Antibacterial activity against macrolide-susceptible Streptococcus pneumoniae 1077 after 43 passages following overnight incubation by agar dilution method; format: functional
[32] = test system: Streptococcus pneumoniae; experiment: Antibacterial activity against macrolide-resistant Streptococcus pneumoniae 1635 harboring erm(A) gene after 32 passages following overnight incubation by agar dilution method; format: functional
[33] = test system: Streptococcus pneumoniae; experiment: Antibacterial activity against macrolide-resistant Streptococcus pneumoniae 3009 harboring mutation in 23S rRNA after 20 passages following overnight incubation by agar dilution method; format: functional
[34] = test system: Streptococcus pneumoniae; experiment: Antibacterial activity against macrolide-resistant Streptococcus pneumoniae 1076 harboring erm(B) and mef(A) gene after 18 passages following overnight incubation by agar dilution method; format: functional
[35] = Streptococcus pneumoniae, 1635, read-out: MIC

SMILES	MIC [1] [µg/mL]	MIC50 [2] [µg/mL]	MIC90 [2] [µg/mL]	MIC [3] [µg/mL]	MIC [4] [µg/mL]	MIC [5] [µg/mL]	MIC50 [6] [µg/mL]	MIC [7] [µg/mL]	MIC [8] [µg/mL]	MIC [9] [µg/mL]	MIC [10] [µg/mL]	MIC [11] [µg/mL]	MIC [16] [µg/mL]	MIC [17] [µg/mL]	MIC [17, 35] [µg/mL]	other results
CCC[C@@H]1C[C@@H](C(=O)N[C@@H]([C@H]2O[C@H](SC)[C@H](O)[C@@H](O)[C@H]2O)[C@H](C)Cl)N(C)C1 [CLINDAMYCIN]	0.03 (≈ 0.0706 µM)	0.125 (≈ 0.294 µM)	> 64	0.03 (≈ 0.0706 µM)	0.016 (≈ 0.0376 µM)	> 64	0.06 (≈ 0.141 µM)	0.03 (≈ 0.0706 µM)	0.03 (≈ 0.0706 µM)	2 (≈ 4.71 µM)	> 64	–	–	–	–	–
CC[C@H]1OC(=O)[C@H](C)C(=O)[C@H](C)[C@@H](O[C@@H]2O[C@H](C)C[C@H](N(C)C)[C@H]2O)[C@](C)(OC)C[C@@H](C)C(=O)[C@H](C)[C@H]2N(CCCCn3cnc(-c4cccnc4)c3)C(=O)O[C@]12C [TELITHROMYCIN]	0.008 (≈ 0.00985 µM)	0.06 (≈ 0.0739 µM)	0.5 (≈ 0.616 µM)	–	0.125 (≈ 0.154 µM)	–	0.125 (≈ 0.154 µM)	0.03 (≈ 0.0369 µM)	0.06 (≈ 0.0739 µM)	0.03 (≈ 0.0369 µM)	8 (≈ 9.85 µM)	32 (≈ 39.4 µM)	2 (≈ 2.46 µM)	0.008 (≈ 0.00985 µM)	0.004 (≈ 0.00493 µM)	MIC [12]: 0.25 µg/mL (≈ 0.308 µM); MIC [13]: 0.25 µg/mL (≈ 0.308 µM); MIC [14]: > 64 µg/mL; MIC [15]: 0.5 µg/mL (≈ 0.616 µM); MIC90 [6]: 0.5 µg/mL (≈ 0.616 µM); MIC [18]: 0.008 µg/mL (≈ 0.00985 µM); MIC [19]: > 64 µg/mL
CC[C@H]1OC(=O)[C@H](C)[C@@H](O[C@H]2C[C@@](C)(OC)[C@@H](O)[C@H](C)O2)[C@H](C)[C@@H](O[C@@H]2O[C@H](C)C[C@H](N(C)C)[C@H]2O)[C@](C)(OC)C[C@@H](C)C(=O)[C@H](C)[C@@H](O)[C@]1(C)O [CLARITHROMYCIN]	0.03 (≈ 0.0401 µM)	16 (≈ 21.4 µM)	> 64	–	2 (≈ 2.67 µM)	–	16 (≈ 21.4 µM)	0.25 (≈ 0.334 µM)	0.125 (≈ 0.167 µM)	–	> 64	–	–	–	–	MIC [20]: > 64 µg/mL; MIC [21]: > 64 µg/mL; MIC [22]: 16 µg/mL (≈ 21.4 µM); MIC [23]: > 64 µg/mL
CC[C@H]1OC(=O)[C@H](C)[C@@H](O[C@H]2C[C@@](C)(OC)[C@@H](O)[C@H](C)O2)[C@H](C)[C@@H](O[C@@H]2O[C@H](C)C[C@H](N(C)C)[C@H]2O)[C@](C)(O)C[C@@H](C)CN(C)[C@H](C)[C@@H](O)[C@]1(C)O [AZITHROMYCIN]	0.06 (≈ 0.0801 µM)	> 64	> 64	16 (≈ 21.4 µM)	8 (≈ 10.7 µM)	> 64	–	1 (≈ 1.34 µM)	0.06 (≈ 0.0801 µM)	–	> 64	–	–	–	–	MIC [24]: > 64 µg/mL; MIC [25]: > 64 µg/mL; MIC [26]: 0.5 µg/mL (≈ 0.668 µM)
CC[C@H]1OC(=O)[C@@](C)(F)C(=O)[C@H](C)[C@@H](O[C@@H]2O[C@H](C)C[C@H](N(C)C)[C@H]2O)[C@](C)(OC)C[C@@H](C)C(=O)[C@H](C)[C@H]2N(CCCCn3cc(-c4cccc(N)c4)nn3)C(=O)O[C@]12C [SOLITHROMYCIN]	0.008 (≈ 0.00947 µM)	0.03 (≈ 0.0355 µM)	0.25 (≈ 0.296 µM)	–	0.03 (≈ 0.0355 µM)	–	–	0.016 (≈ 0.0189 µM)	0.06 (≈ 0.071 µM)	–	1 (≈ 1.18 µM)	0.06 (≈ 0.071 µM)	0.5 (≈ 0.592 µM)	0.004 (≈ 0.00473 µM)	0.004 (≈ 0.00473 µM)	MIC [27]: 0.125 µg/mL (≈ 0.148 µM); MIC [28]: 8 µg/mL (≈ 9.47 µM); Tmax [29]: 4 h; half-life [30]: 5 h; MIC [31]: 0.06 µg/mL (≈ 0.071 µM); MIC [32]: 0.06 µg/mL (≈ 0.071 µM); MIC [33]: 0.25 µg/mL (≈ 0.296 µM); MIC [34]: 32 µg/mL (≈ 37.9 µM)
